Screens deposited in PubChem BioAssay by several laboratories.
FXIIa inh 1536 = human FXIIa protease inhibitors, primary screen, biochemical, 1536-well. Coagulation factor XII (Homo sapiens), P00748. purified FXIIa, Boc-QGR-AMC fluorogenic substrate, 2 h. inhibition, % at 5 µM. 220,000 tested, 0.3% active; in the data active = inhibition above about 40%
thrombin 1536 = human alpha-thrombin inhibitors, primary screen, counter-screen for coagulation protease inhibitor project, biochemical, 1536-well, fluorogenic AMC substrate; AID 1046, 2008; inhibition, % at 5 µM; Boc-VPR-AMC fluorogenic substrate cleavage; 220,000 tested, 0.26% active; Prothrombin (Homo sapiens), P00734;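 active = inhibition at or above 40%; inactive = inhibition below 40%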
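Test system: human alpha-thrombin; medium: pH 7.5 Tris-saline with Tween 20; times: reaction at room temperature; signal: AMC fluorescence at 355 nm excitation and 460 nm emission; also added: Boc-VPR-AMC substrate, 15 µM final; dosing: one concentration per compound, 5 µM, with 0.2% DMSO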
Furin inh = human furin inhibitors, primary screen, biochemical, fluorescence intensity; P09958; purified furin, fluorogenic substrate cleavage; inhibition, % at 20 µM or 30 µM; 220,000 tested, 0.061% active; AID 463115, 2010; in the data active = inhibition above about 25%
FXIa inh 1536 = human FXIa protease inhibitors, primary screen, biochemical, 1536-well; purified FXIa, Boc-Glu-Ala-Arg-AMC fluorogenic substrate; inhibition, % at 5 µM; 220,000 tested, 0.14% active; AID 798, 2007;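 active = inhibition of at least 40%; inactive = inhibition below 40%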;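 also: fluorescence of freed AMC excited at 355 nm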
hK5 inh = human KLK5 protease inhibitors, primary screen, biochemical, 1536-well; recombinant hK5, fluorogenic AMC substrate cleavage; inhibition, % at 5 µM; 210,000 tested, 0.59% active; AID 873, 2007;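 active = inhibition of 40% or more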
Target sequence (Q9Y337 67-293 limits assumed): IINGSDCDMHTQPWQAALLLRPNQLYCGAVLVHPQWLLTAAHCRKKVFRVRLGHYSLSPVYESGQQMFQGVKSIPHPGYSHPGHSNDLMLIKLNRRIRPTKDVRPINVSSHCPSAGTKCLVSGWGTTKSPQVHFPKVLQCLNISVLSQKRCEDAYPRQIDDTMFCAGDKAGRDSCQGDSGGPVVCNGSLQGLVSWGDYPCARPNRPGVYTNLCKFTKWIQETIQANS
A number is an active result; 0 = inactive; - = no result given. In the library only some 1.1% were active in any assay of this set; here they are far more common.

SMILES	FXIIa inh 1536	thrombin 1536	Furin inh	FXIa inh 1536	hK5 inh
O=C(COC(=O)C12CC3CC(CC(O)(C3)C1)C2)NCCc1ccc(Cl)cc1	0	100.5	0	0	0
O=C(NC1CCCC1)C(=O)N(Cc1cccnc1)C(C(=O)NCC1CCCO1)c1ccco1 (stereo not drawn)	0	0	0	0	0
CCCn1c(/N=C/c2ccc3c(c2)OCO3)nc2ccccc21	0	0	0	0	43
CCN(CC)C(=O)CC(c1ccc(F)cc1)c1ccc(OC(C)C)cc1 (stereo not drawn)	0	0	0	0	0
O=C(c1ccccc1)C1CN(c2ccccc2)CC1c1ccc(Cl)cc1 (stereo not drawn)	53.7	0	0	0	62.0
COCCNC(=O)c1nn(-c2cc(OC)cc(OC)c2)c(=O)c2ccccc12	0	0	0	0	66.3
c1ccc(-c2csc3ncnc(NCC4COc5ccccc5O4)c23)cc1 (stereo not drawn)	41	0	0	0	57
Cc1ccc2oc(NC(=O)N3CCOCC3)cc(=O)c2c1	80.0	0	0	0	0
O=C(CCNC(=O)c1ccc(Br)o1)NC1CCCC1	0	0	0	0	0
CCn1cc(C(=O)N2CC(C)CC(C)C2)c(=O)c2cc(S(=O)(=O)N3CCOCC3)ccc21 (stereo not drawn)	0	0	0	0	0
O=C(CC(Nc1ccc(F)cc1)C(=O)OCC(=O)c1cccs1)c1ccccc1 (stereo not drawn)	0	50.1	0	0	0
Cc1ccc(-c2cn3cccc(C)c3n2)cc1	0	0	0	0	0
COc1ccc(C(=O)Nc2ccc(S(=O)(=O)NC(C)=O)cc2)cc1[N+](=O)[O-]	0	0	0	0	0
C=CCc1cccc(/C=N/NC(=O)CCCNc2ccc(C)cc2)c1O	0	0	0	0	46.9
Cc1cc(N2CCN(c3ccccc3)CC2)nc(N)n1	0	0	0	0	0
Cc1cc(Cl)ccc1NNC(=O)c1cccs1	0	0	0	0	0
CCOC(=O)CSc1nnc(CNC(=O)c2ccc(S(=O)(=O)N3CCOCC3)cc2)n1C	0	0	0	0	0
COc1cccc(-c2nn(-c3ccccc3)cc2CN(C)Cc2ccno2)c1	0	0	0	0	0
Clc1cccc(-c2nn3c(Cn4cnc5ccccc54)nnc3s2)c1	0	0	33.8	0	0
CCOc1ccc(C(C)NC(=O)C2CCC2)cc1 (stereo not drawn)	0	0	0	0	0
COc1ccc(-c2coc3cc(O)ccc3c2=O)cc1OC	0	0	0	0	43
COC(=O)c1cc2occc2n1CC(=O)Nc1cc(OC)cc(OC)c1	0	0	0	0	62
O=C(Cc1cccs1)NC1(C(=O)NC2CCCC2)CCCCC1	0	0	0	0	0
O=C(Cn1nnc(-c2ccccc2)n1)OCc1csc(-c2ccccc2)n1	48.6	0	0	0	0
CCn1cc(C(=O)NCc2ccccc2OC)c(=O)c2cc(S(=O)(=O)N(C)C)ccc21	0	0	0	0	0
SMILES	FXIIa inh 1536	thrombin 1536	Furin inh	FXIa inh 1536	hK5 inh
Oc1ccc(Cl)cc1/C=C/c1ccc2cccc(O)c2n1	0	49	0	0	0
COc1ccc(-c2cc(C(F)F)n3ncc(C(=O)N4CCc5ccccc54)c3n2)cc1	0	0	0	0	0
COc1ccc(Cn2c(=O)[nH]c3cc(C(=O)N4CCN(c5ccccn5)CC4)ccc3c2=O)cc1	0	0	0	0	0
CCOC(=O)/C=C/C(=O)Nc1ccccc1C(=O)NC1CCCCC1	0	0	0	0	0
COc1ccc(NC(=O)c2oc3ccc(S(=O)(=O)N4CCC5(CC4)OCCO5)cc3c2C)cc1	0	0	0	0	99.9
Cc1ccc(C)c(S(=O)(=O)ON2C(=O)c3ccccc3C2=O)c1	77.1	47.8	0	62.4	0
COc1ccc(CC2(C)OC(c3ccccc3)=NN2C(C)=O)cc1 (stereo not drawn)	0	0	0	0	0
Cc1cc(C(=O)Cn2ncc(Cl)c(Cl)c2=O)c(C)n1CC(F)(F)F	0	0	0	0	71.7
O=C(Cc1nc2ccccc2[nH]1)c1ccc(Br)cc1	0	0	0	0	0
CN(Cc1ccccc1)c1nc2c(c(=O)[nH]c(=O)n2C)n1CCSc1ncccn1	-	-	0	-	-
CCn1ncc(Br)c1C(=O)Nc1cc([N+](=O)[O-])ccc1C	0	54.3	0	0	0
CCOCCCNS(=O)(=O)c1ccc(NC(=O)c2ccc(OC)c([N+](=O)[O-])c2)cc1	0	0	0	41.7	0
Cc1ccc(S(=O)(=O)N2CCCCC2)cc1NC(=O)COC(=O)Cc1cccc(C(F)(F)F)c1	0	0	0	0	0
CCc1cc(-c2[nH]ncc2-c2nc3ccccc3n2C)c(O)cc1O	0	0	0	74.7	0
COc1cccc(-c2nn(-c3ccccc3)cc2CN(C)C(C)c2ccon2)c1 (stereo not drawn)	0	0	0	0	45.9
Cc1csc(NC(=O)Cc2c[nH]c3ccccc23)n1	40	0	0	0	0
O=C1N=C(c2ccccc2)S/C1=C\c1cccs1	0	61.3	0	0	0
Cc1cccc(N2C(=O)CS/C2=N\NC(=O)c2ccc(Br)cc2)c1C	0	0	0	0	57
Cc1cc(=O)[nH]c2c1c(C)nn2C1CCCC1	0	0	0	0	54
CN(C(=O)CC(=O)Nc1ccc(Cl)c(Cl)c1)c1ccccc1	0	0	0	0	0
CCOC(=O)Cn1c(=O)oc2cc(S(=O)(=O)NCCc3ccc(C)cc3)ccc21	0	57	0	0	58
CCOC(=O)N1CCN(C(=O)c2ccc3c(=O)n(Cc4ccc(OC)cc4)c(=S)[nH]c3c2)CC1	0	0	0	0	48
COc1cc(C(=O)Nc2ccc3c(c2)OCCO3)ccc1OC(F)F	0	0	0	0	0
CC1=C(C(=O)NCc2ccccn2)C2(CCC(C)CC2)OC1=O (stereo not drawn)	0	0	0	0	114.5
Cc1ccc(S(=O)(=O)NCC(=O)N2CCC(C)CC2)cc1	0	0	0	0	0
SMILES	FXIIa inh 1536	thrombin 1536	Furin inh	FXIa inh 1536	hK5 inh
Nc1ccc(S(=O)(=O)N2CCCC2)cc1	0	0	0	0	0
O=S1(=O)CCC(NC(=S)N2CCOCC2)C1 (stereo not drawn)	0	0	0	0	0
Cc1nc(SCn2nnc3ccccc3c2=O)nc(C)c1C	0	0	0	0	0
CCSc1nnc(NC(=O)c2ccco2)s1	0	43.8	0	0	0
CCCCOC(=O)c1ccc(NC(=O)C(=O)NCc2ccccn2)cc1	0	0	0	0	0
CC(C)(C)C(=O)COC(=O)CNC(=O)c1ccc(Oc2ccccc2)cc1	0	0	0	0	44.0
N#Cc1c(-c2cccs2)nc(SCC(=O)c2cccs2)[nH]c1=O	0	0	0	0	71
COc1ccc(-c2cc(C(F)F)n3ncc(C(=O)n4ccnc4C)c3n2)cc1	0	87.9	0	0	0
COc1ccc(CCC(=O)Nc2cc(S(C)(=O)=O)ccc2Cl)cc1	0	0	0	0	0
Cc1cc(-c2nc3ncccc3o2)ccc1NC(=S)NC(=O)C(C)C	-	40	0	0	0
COc1cc(C(=O)O/N=C2/C=CC(=O)C(C)=C2C)cc(OC)c1OC	0	0	0	0	0
COCc1c(C(=O)OCc2nc(N)nc(Nc3ccccc3C)n2)oc2ccccc12	51.3	0	0	0	0
C=C(C)CN(CC)C(=O)CC1C(=O)NCCN1CC(C)(C)C (stereo not drawn)	0	44.1	0	0	0
